Test results taken from ChEMBL document CHEMBL4325899, “Synthesis and photocytotoxic activity of [1,2,3]triazolo[4,5-h][1,6]naphthyridines and [1,3]oxazolo[5,4-h][1,6]naphthyridines” (Eur J Med Chem, 2019).
Active and inactive are the calls of the source. The calls are words filed in the database; no cut-off is given here.

Assays:
[1] = Dark toxicity against human MCF7 cells preincubated for 5 mins followed by compound washout and measured after 72 hrs by MTT assay; type: cell-based
In short: (§1)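 Cells were plated and allowed to attach overnight. Compounds were diluted in DMSO (0.5% final), with each concentration in triplicate, and applied for 5 min. Cells were then washed in PBS and given fresh medium. Without irradiation, cells were held 72 h at up to 50 μM. MTT (5 mg/mL stock) was added for 4 h, crystals were dissolved in SDS/HCl overnight, and absorbance was read at 540 nm. CC50 is the concentration killing 50% of cells, taken as the mean of at least three experiments.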

[2] = test system: HT-29; test: Phototoxicity index, ratio of CC50 for human HT-29 cells to EC50 for human HT-29 cells under UV irradiation at 1.5 J/cm2
[3] = Selectivity index, ratio of EC50 for human MCF10A cells under UV irradiation at 1.5 J/cm2 to EC50 for human HT-29 cells under UV irradiation at 1.5 J/cm2; type: toxicity; conditions: MCF10A cells versus HT-29 cells, read-out: Ratio EC50
In short: (§2)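 SI is the EC50 under irradiation in non-tumor MCF10A cells divided by the EC50 under irradiation in the tumor line. Both were MTT read-outs 72 h after 1.5 J/cm² at 365 nm.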

[4] = test system: HT-29; test: Phototoxicity against human HT-29 cells preincubated for 5 mins followed by compound washout and subsequent UV irradiation at 1.5 J/cm2 for 5 mins measured after 72 hrs by MTT assay; type: functional, cell-based; conditions: HT-29, light or radiation study
In short: (§3)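 Compounds were diluted in DMSO (0.5% final), applied in triplicate for 5 min, then washed out with PBS. After medium removal, cells were irradiated on ice for 5 min at 365 nm (1.5 J/cm²) and then kept 72 h at 37 °C. Viability was read by MTT at 540 nm and expressed relative to 0.5% DMSO controls given the same treatment. EC50 is the concentration killing 50%, as the mean ± SD of at least three experiments.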

[5] = test system: A-375; test: Phototoxicity against human A375 cells preincubated for 5 mins followed by compound washout and subsequent UV irradiation at 1.5 J/cm2 for 5 mins measured after 72 hrs by MTT assay; type: functional, cell-based; conditions: A-375, light or radiation study; in short: as §3
[6] = Dark toxicity against human HT-29 cells preincubated for 5 mins followed by compound washout and measured after 72 hrs by MTT assay; type: cell-based; in short: as §1
[7] = Dark toxicity against human MCF10A cells preincubated for 5 mins followed by compound washout and measured after 72 hrs by MTT assay; type: cell-based, MCF-10A; in short: as §1
[8] = Dark toxicity against human A375 cells preincubated for 5 mins followed by compound washout and measured after 72 hrs by MTT assay; type: cell-based, A-375; in short: as §1
[9] = test system: MCF-10A; test: Phototoxicity against human MCF10A cells preincubated for 5 mins followed by compound washout and subsequent UV irradiation at 1.5 J/cm2 for 5 mins measured after 72 hrs by MTT assay; type: cell-based; conditions: light or radiation study; in short: as §3
[10] = Solubility of the compound in DMSO; type: physicochemical
[11] = test system: MCF7; test: Phototoxicity against human MCF7 cells preincubated for 5 mins followed by compound washout and subsequent UV irradiation at 1.5 J/cm2 for 5 mins measured after 72 hrs by MTT assay; type: functional, cell-based; conditions: MCF7, light or radiation study; in short: as §3
[12] = test system: A-375; test: Phototoxicity index, ratio of CC50 for human A375 cells to EC50 for human A375 cells under UV irradiation at 1.5 J/cm2
[13] = Selectivity index, ratio of EC50 for human MCF10A cells under UV irradiation at 1.5 J/cm2 to EC50 for human MCF7 cells under UV irradiation at 1.5 J/cm2; type: toxicity; conditions: MCF10A cells versus MCF7 cells, read-out: Ratio EC50; in short: as §2
[14] = Selectivity index, ratio of EC50 for human MCF10A cells under UV irradiation at 1.5 J/cm2 to EC50 for human A375 cells under UV irradiation at 1.5 J/cm2; type: toxicity; conditions: MCF10A cells versus A375 cells, read-out: Ratio EC50; in short: as §2
[15] = Phototoxicity index, ratio of CC50 for human MCF10A cells to EC50 for human MCF10A cells under UV irradiation at 1.5 J/cm2; type: cell-based, MCF-10A; conditions: read-out: Ratio CC50/EC50
[16] = test system: MCF7; test: Phototoxicity index, ratio of CC50 for human MCF7 cells to EC50 for human MCF7 cells under UV irradiation at 1.5 J/cm2
[17] = test system: MCF7; test: Induction of apoptosis in human MCF7 cells assessed as apoptotic cells at EC50 after 4 hrs in presence of photoirradiation by Annexin V-FITC/propidium iodide staining-based flow cytometric analysis relative to control; type: functional
[18] = test system: MCF7; test: Cell cycle arrest in human MCF7 cells assessed as accumulation of cells at G0/G1 phase at EC50 after 24 hrs under UV-irradiation by propidium iodide staining-based flow cytometric analysis (reference value: 44.2%); type: functional
[19] = test system: MCF7; test: Induction of ROS generation in human MCF7 cells at 0.5 to 2 uM measured after 30 mins under dark condition by H2DCFDA probe-based fluorescence assay; type: cell-based; conditions: mcf7, 0.5 h
In short: (§4)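 MCF7 cells (3x10⁴) were plated 24 h ahead to reach 80–90% confluence. Compounds were applied for 30 min in phenol-red-free, serum-free medium, and H2DCFDA (10 µM) was added 15 min before irradiation (1.5 J/cm², ~365 nm) or no irradiation. DCF fluorescence (485/535 nm) was read 2 h after light and expressed relative to untreated controls (100%). PMA (400 nM) served as positive control; three independent experiments.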

[20] = test system: MCF7; test: Induction of mitochondrial dysfunction in human MCF7 cells at 2 uM after 2 hrs in presence of UV irradiation by Mitotracker Orange CMTM-ROS staining-based confocal microscopic analysis; type: functional, cell-based
In short: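 MCF7 cells (4x10⁵) were plated on glass slides for 24 h. They were then loaded with MitoTracker Orange CMTM-ROS (150 nM) for 45 min in phenol-red-free, serum-free medium, before 2 µM compound and UV photoactivation. Cells were fixed in 2% PFA 20 min or 2 h after UV and imaged confocally (ex 543 nm, em 560–620 nm). PMA (400 nM) served as ROS-inducer control.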

[21] = test system: MCF7; test: Induction of apoptosis in human MCF7 cells assessed as viable cells at EC50 after 4 hrs in presence of photoirradiation by Annexin V-FITC/propidium iodide staining-based flow cytometric analysis (reference value: 95%); type: functional
[22] = test system: MCF7; test: Cell cycle arrest in human MCF7 cells assessed as accumulation of cells at S phase at EC50 after 24 hrs under UV-irradiation by propidium iodide staining-based flow cytometric analysis (reference value: 24.7%); type: functional
[23] = test system: MCF7; test: Induction of lysosomal activation in human MCF7 cells at 2 uM after 2 hrs in presence of UV irradiation by Lysotracker Green DND 26 staining-based confocal microscopic analysis; type: functional, cell-based
In short: (§5)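 MCF7 cells (4x10⁵) on glass slides were loaded with LysoTracker Green DND-26 (175 nM) for 45 min in phenol-red-free, serum-free medium, before 2 µM compound with or without UV activation. Cells were fixed in 2% PFA 20 min or 2 h after UV and imaged confocally (ex 488 nm, em 500–530 nm). Controls were untreated cells with and without irradiation, and cells given PMA (400 nM).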

[24] = test system: MCF7; test: Cell cycle arrest in human MCF7 cells assessed as accumulation of cells at subG1 phase at EC50 after 24 hrs under UV-irradiation by propidium iodide staining-based flow cytometric analysis (reference value: 4.8%); type: functional
[25] = test system: MCF7; test: Induction of apoptosis in human MCF7 cells assessed as necrotic cells at EC50 after 4 hrs in presence of photoirradiation by Annexin V-FITC/propidium iodide staining-based flow cytometric analysis relative to control; type: functional
[26] = test system: MCF7; test: Cell cycle arrest in human MCF7 cells assessed as accumulation of cells at G2/M phase at EC50 after 24 hrs under UV-irradiation by propidium iodide staining-based flow cytometric analysis (reference value: 26.3%); type: functional
[27] = test system: MCF7; test: Induction of ROS generation in human MCF7 cells at 2 uM preincubated for 30 mins followed by irradiation at 1.5 J/cm2 for 2 hrs by H2DCFDA probe-based fluorescence assay; type: functional, cell-based; in short: as §4
[28] = Photogeneration of oxygen in aqueous acetonitrile/water solution at 2.3 x 10^-5M measured after 1 hr under 150W irradiation by ADPA probe based spectra analysis
[29] = test system: MCF7; test: Induction of lysosomal activation in human MCF7 cells at 2 uM after 2 hrs in absence of UV irradiation by Lysotracker Green DND 26 staining-based confocal microscopic analysis; type: cell-based; conditions: mcf7, 2 h; in short: as §5
[30] = test system: MCF7; test: Induction of ROS generation in human MCF7 cells at 2 uM measured after 30 mins under dark condition by H2DCFDA probe-based fluorescence assay; type: cell-based; conditions: mcf7, 0.5 h; in short: as §4
[31] = test system: Human immunodeficiency virus 1; test: Antiviral activity against HIV1 3B infected in human MT4 cells assessed as decrease in viral replication by p24 ELISA; type: functional; conditions: Human immunodeficiency virus 1, 3B, read-out: CIC95

SMILES	CC50 at 72 h [1]	Ratio CC50/EC50 [2]	selectivity ratio [3]	EC50 [4]	EC50 [5]	CC50 at 72 h [6]	CC50 at 72 h [7]	CC50 at 72 h [8]	EC50 [9]	solubility [10]	EC50 [11]	Ratio CC50/EC50 [12]	selectivity ratio [13]	selectivity ratio [14]	selectivity ratio [15]	Ratio CC50/EC50 [16]	further results
COc1ccc(-c2nc3c(nc(C)c4ccc(C)nc43)o2)cc1	> 50 µM	>12	> 12	4.28 µM	> 50 µM	> 50 µM	> 50 µM	> 50 µM	> 50 µM	Soluble	> 50 µM						
COc1ccc(-n2nnc3c4nc(-c5ccccc5OC)ccc4c(C)nc32)cc1	> 50 µM		> 1	> 50 µM	1.09 µM	> 50 µM	> 50 µM	> 50 µM	> 50 µM	Soluble	> 50 µM	>46	> 1	46			
Cc1nc2oc(-c3ccccc3)nc2c2[nH]c(=O)ccc12	> 50 µM			> 50 µM	1.49 µM	> 50 µM	> 50 µM	> 50 µM	> 50 µM	Soluble	> 50 µM	>34		34			
COc1ccccc1-c1ccc2c(C)nc3oc(-c4ccccc4)nc3c2n1	> 50 µM	>254	6	0.197 µM	0.633 µM	> 50 µM	> 50 µM	> 50 µM	1.17 µM	Soluble	1.32 µM	>79	0.884	2	> 43	>38	
COc1ccc(-c2ccc3c(C)nc4c(nnn4-c4ccccc4)c3n2)cc1	> 50 µM	>508	1.01	0.099 µM	10.1 µM	> 50 µM	> 50 µM	> 50 µM	0.099 µM	Soluble	34 µM	>5	0.003	0.009	> 505	>1.5	
COc1ccccc1-c1ccc2c(C)nc3oc(-c4cc(OC)c(OC)c(OC)c4)nc3c2n1	> 50 µM	>254	9	0.197 µM	0.764 µM	> 50 µM	> 50 µM	> 50 µM	1.86 µM	Soluble	3.53 µM	>65	0.527	2	> 27	>14	
COc1cc(-c2nc3c(nc(C)c4ccc(-c5ccccc5)nc43)o2)cc(OC)c1OC	> 50 µM	>81	7	0.62 µM	1.44 µM	> 50 µM	> 50 µM	> 50 µM	4.38 µM	Soluble	5.94 µM	>35	0.737	3	> 11	>8	
COc1ccc(-n2nnc3c4nc(C)ccc4c(C)nc32)cc1	> 50 µM			> 50 µM	> 50 µM	> 50 µM	> 50 µM	> 50 µM	> 50 µM	Soluble	> 50 µM						Activity [17]: 4%; Activity [18]: 43.2%; Activity [19]: Non-Toxic; Activity [20]: inactive; Activity [21]: 90%; Activity [22]: 25.7%; Activity [23]: inactive; Activity [24]: 4.5%; Activity [25]: 7%; Activity [26]: 26.6%; Activity [27]: inactive; Activity [28]: Active; Activity [29]: Non-Toxic; Activity [30]: Non-Toxic
O=C(c1cc(Cc2ccccc2)cc(CN2CCCS2(=O)=O)c1)c1ncc2cccnc2c1O																	IC95 [31]: 0.39 µM
COc1ccc(-c2ccc3c(C)nc4c(nnn4-c4ccc(OC)cc4)c3n2)cc1	> 50 µM	>29	> 29	1.74 µM	0.875 µM	> 50 µM	> 50 µM	> 50 µM	> 50 µM	Soluble	> 50 µM	>57	> 1	57			
Cc1ccc2c(C)nc3oc(-c4ccccc4)nc3c2n1	> 50 µM	>8	> 8	6.59 µM	> 50 µM	> 50 µM	> 50 µM	> 50 µM	> 50 µM	Soluble	> 50 µM						
